Measured values reported in ChEMBL document CHEMBL3232782, “1,2,3,4,8,9,10,11-octahydrobenzo[j]phenanthridine-7,12-diones as new leads against Mycobacterium tuberculosis” (J Med Chem, 2014).

Assays:
Type in all cases: functional
[1] = tested on: Mycobacterium tuberculosis; assay: Antimycobacterial activity against multidrug-resistant Mycobacterium tuberculosis LAM-1 assessed as bacterial growth index at 0.25 uM measured on day 6 by BACTEC MGIT 960TB method relative to control
Procedure, shortened: (§1)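 MDR LAM-1, resistant to INH, RIF, rifabutin and prothionamide, was precultured in BACTEC MGIT vials to GI 300. It was inoculated with compound dilutions made from 1 mg/mL DMSO stocks in 7H9-OADC. Growth index was recorded daily. Day-6 GI was compared with an untreated culture diluted 100-fold (C/100) to set the critical 99% inhibitory concentration. Controls: INH 0.1 μM; moxifloxacin 1.14 μM.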

[2] = tested on: Mycobacterium tuberculosis; assay: Antimycobacterial activity against multidrug-resistant Mycobacterium tuberculosis LAM-1 assessed as bacterial growth index at 0.50 uM measured on day 6 by BACTEC MGIT 960TB method relative to control; procedure, shortened: as §1
[3] = tested on: Mycobacterium tuberculosis; assay: Antimycobacterial activity against multidrug-resistant Mycobacterium tuberculosis LAM-1 assessed as bacterial growth index at 2.5 uM measured on day 6 by BACTEC MGIT 960TB method relative to control; procedure, shortened: as §1

Row | SMILES | Growth_index [1] | Growth_index [2] | Growth_index [3]
1 | CCOC(=O)C1CCc2ncc3c(c2C1)C(=O)C1=C(C3=O)C2CCC1CC2 (stereo unspecified) | 2382 | 638 | 
2 | CC(C)(C)C1CCc2ncc3c(c2C1)C(=O)C1=C(C3=O)C2CCC1C2 (stereo unspecified) |  | 1982 | 537
3 | CCOC(=O)C1CCc2ncc3c(c2C1)C(=O)C1=C(C3=O)C2CCC1C2 (stereo unspecified) | 1970 | 367 | 
